Reference: ChEMBL document CHEMBL2169850, “3,6-bis(3-alkylguanidino)acridines as DNA-intercalating antitumor agents” (Eur J Med Chem, 2012)
Activity calls are given as the source filed them. No cut-off for these calls is given here.

What was measured:
[1] = biological target: T1, DNA topoisomerase 1 (Homo sapiens) (UniProt P11387); test: Inhibition of human topoisomerase 1 assessed as reduction in pBR322 DNA relaxation of relaxation at 5 uM by DNA unwinding assay
T1 sequence (whole entry): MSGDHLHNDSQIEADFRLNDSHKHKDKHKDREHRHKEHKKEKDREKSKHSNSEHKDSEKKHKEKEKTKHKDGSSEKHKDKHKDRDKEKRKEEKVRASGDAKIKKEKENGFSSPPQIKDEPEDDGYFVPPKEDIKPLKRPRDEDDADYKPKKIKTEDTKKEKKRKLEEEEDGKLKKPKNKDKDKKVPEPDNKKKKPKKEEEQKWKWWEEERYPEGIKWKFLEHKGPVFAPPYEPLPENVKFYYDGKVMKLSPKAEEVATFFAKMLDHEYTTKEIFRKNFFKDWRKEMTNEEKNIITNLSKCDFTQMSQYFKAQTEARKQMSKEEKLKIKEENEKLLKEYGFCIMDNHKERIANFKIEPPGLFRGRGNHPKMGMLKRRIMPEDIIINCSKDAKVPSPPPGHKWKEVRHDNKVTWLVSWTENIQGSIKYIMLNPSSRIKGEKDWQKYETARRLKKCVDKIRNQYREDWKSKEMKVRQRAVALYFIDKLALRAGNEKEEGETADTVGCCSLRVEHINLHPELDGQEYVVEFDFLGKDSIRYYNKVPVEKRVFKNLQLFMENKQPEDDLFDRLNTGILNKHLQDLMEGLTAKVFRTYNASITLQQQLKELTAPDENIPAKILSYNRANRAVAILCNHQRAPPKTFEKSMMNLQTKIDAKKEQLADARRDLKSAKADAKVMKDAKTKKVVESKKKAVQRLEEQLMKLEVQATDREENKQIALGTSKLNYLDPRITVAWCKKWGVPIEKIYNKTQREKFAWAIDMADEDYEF

[2] = biological target: T1, DNA topoisomerase 1 (Homo sapiens); test: Inhibition of human topoisomerase 1 assessed as reduction in pBR322 DNA relaxation of relaxation at 60 uM by DNA unwinding assay
Nucleic Acid [3] = test: Binding affinity to Escherichia coli pUC19 DNA assessed as reduction in DNA mobility to 5 to 80 uM by EMSA; type: nucleic-acid assay
Summary of the method: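 Supercoiled pUC19 plasmid incubated with compound at 5, 20, 40, 60 or 80 µM. Native agarose gel electrophoresis run with no ethidium bromide in the gel; band mobility was then read.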

Nucleic Acid [4] = test: Binding affinity to calf thymus DNA increase in DNA viscosity at 12 to 60 uM by viscosimetric titration assay; type: nucleic-acid assay; settings: Bos taurus
Summary of the method: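 Relative viscosity of ctDNA (3.11 × 10^-8 M) with compound at 12–60 × 10^-6 M was measured by automated microviscometry in a 1.6 mm capillary at 25 °C, in 10 mM Tris, pH 7.4. Solution density was also measured.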

Nucleic Acid [5] = test: Binding affinity to calf thymus DNA at 6.5 uM by CD spectroscopy; type: nucleic-acid assay; settings: Bos taurus
Summary of the method: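 CD spectra were recorded in 1 mm quartz cuvettes in 0.01 M Tris, pH 7.4, with 6.52 µM compound and ctDNA. Each spectrum is the mean of three scans after buffer background subtraction.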

Nucleic Acid [6] = test: Binding affinity to calf thymus DNA by spectrofluorimetric titration assay; type: nucleic-acid assay; settings: Bos taurus
Summary of the method: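 Fluorescence titration at 25 °C in 0.01 M Tris, pH 7.4. Compound (9.58 × 10^-6 M) was titrated with ctDNA from 0 to 2.57 × 10^-4 M bp, excited at 384 nm, and emission recorded from 400 to 600 nm. K and n were obtained from McGhee–von Hippel fits of Scatchard data.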

Nucleic Acid [7] = test: Binding affinity to calf thymus DNA assessed as melting temperature at 12.4 uM by thermal denaturation study; type: nucleic-acid assay; settings: Bos taurus
Nucleic Acid [8] = test: Binding affinity to calf thymus DNA assessed as hypochromacity at 12.8 uM by UV-visible absorption spectroscopy; settings: Bos taurus
HL-60 [9] = test: Drug uptake in human HL60 cells with normal morphology at 50 uM incubated for 18 hrs by fluorescence microscopy; type: ADME, cell-based; settings: hl-60, 18 h
Summary of the method: (§1)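 HL-60 cells were treated with 50 µM compound for 18 h, washed with PBS, resuspended in HBSS and mounted as native slides. Cells were imaged by inverted fluorescence microscopy at 40×, with excitation 360/40 and emission 470/40. The fluorescence channel was merged with brightfield images.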

HL-60 [10] = test: Drug uptake in human HL60 cells with necrotic morphology at 50 uM incubated for 18 hrs by fluorescence microscopy; type: ADME, cell-based; settings: hl-60, 18 h; summary of the method: as §1
HL-60 [11] = test: Induction of apoptosis in human HL60 cells at 5 to 25 uM incubated for 24 hrs by AnnexinV/propidium iodide staining method; type: functional, cell-based
Summary of the method: (§2)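 HL-60 cells (1.5 × 10^5) were treated at 5–25 µM for 24, 48 or 72 h and harvested. They were stained with Annexin V-FITC for 10 min in HEPES/CaCl2/NaCl binding buffer, washed, briefly stained with PI (1 mg/mL) and analysed by flow cytometry for apoptosis and necrosis. Mean ± SD, n ≥ 3.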

HL-60 [12] = test: Antiproliferative activity against human HL60 cells assessed as cell number at 25 uM incubated for 72 hrs by Coulter counting method; type: functional
Summary of the method: (§3)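 HL-60 cells in RPMI with 10% heat-inactivated FCS, antibiotics and amphotericin, 37 °C, 5% CO2, seeded in 60 mm dishes. Compound added at 5, 15 or 25 µM for 24, 48 or 72 h. Absolute cell counts taken by Coulter counter and expressed as percentage of untreated control. Mean ± SD of at least three independent experiments; one-way ANOVA with Tukey test, p < 0.05.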

HL-60 [13] = test: Antiproliferative activity against human HL60 cells assessed as cell number at 15 uM incubated for 72 hrs by Coulter counting method; type: functional; summary of the method: as §3
HL-60 [14] = test: Antiproliferative activity against human HL60 cells assessed as cell number at 5 uM incubated for 72 hrs by Coulter counting method; type: functional; summary of the method: as §3
HL-60 [15] = test: Antiproliferative activity against human HL60 cells assessed as cell number at 15 uM incubated for 48 hrs by Coulter counting method; type: functional; summary of the method: as §3
HL-60 [16] = test: Antiproliferative activity against human HL60 cells assessed as cell number at 25 uM incubated for 48 hrs by Coulter counting method; type: functional; summary of the method: as §3
HL-60 [17] = test: Antiproliferative activity against human HL60 cells assessed as cell number at 5 uM incubated for 48 hrs by Coulter counting method; type: functional; summary of the method: as §3
HL-60 [18] = test: Antiproliferative activity against human HL60 cells assessed as cell number at 15 uM incubated for 24 hrs by Coulter counting method; type: functional; summary of the method: as §3
HL-60 [19] = test: Antiproliferative activity against human HL60 cells assessed as cell number at 25 uM incubated for 24 hrs by Coulter counting method; type: functional; summary of the method: as §3
HL-60 [20] = test: Antiproliferative activity against human HL60 cells assessed as cell number at 5 uM incubated for 24 hrs by Coulter counting method; type: functional; summary of the method: as §3
HL-60 [21] = test: Induction of necrosis in human HL60 cells at 5 to 25 uM incubated for 72 hrs by AnnexinV/propidium iodide staining method; type: functional, cell-based
Summary of the method: (§4)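 HL-60 cells (1.5 × 10^5) were exposed to compound, then stained 10 min with Annexin V-FITC in HEPES/CaCl2/NaCl binding buffer. Cells were washed, briefly stained with propidium iodide and analysed by flow cytometry for apoptotic and necrotic fractions. Mean ± SD of at least three independent experiments.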

HL-60 [22] = test: Induction of necrosis in human HL60 cells at 5 to 25 uM incubated for 24 hrs by AnnexinV/propidium iodide staining method; type: functional, cell-based; summary of the method: as §4
HL-60 [23] = test: Induction of apoptosis in human HL60 cells at 5 to 25 uM incubated for 48 hrs by AnnexinV/propidium iodide staining method; type: functional, cell-based; summary of the method: as §2
HL-60 [24] = test: Induction of apoptosis in human HL60 cells at 5 to 25 uM incubated for 72 hrs by AnnexinV/propidium iodide staining method; type: functional, cell-based; summary of the method: as §2
HL-60 [25] = test: Induction of necrosis in human HL60 cells at 5 to 25 uM incubated for 48 hrs by AnnexinV/propidium iodide staining method; type: functional, cell-based; summary of the method: as §4
HL-60 [26] = test: Induction of caspase-3 activation in human HL60 cells at 25 uM incubated for 72 hrs by FACS assay; type: functional
Summary of the method: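 HL-60 cells were treated for 72 h, washed in cold PBS, fixed and permeabilized for 20 min on ice. They were incubated with a FITC anti-active caspase-3 antibody for 30 min at RT and analysed by flow cytometry. Results are the percentage of positively stained cells; mean ± SD, n ≥ 3.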

HL-60 [27] = test: Induction of caspase-3 activation in human HL60 cells at 5 to 25 uM incubated for 24 to 72 hrs by FACS assay; type: functional, cell-based
Summary of the method: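 HL-60 cells (RPMI with 10% heat-inactivated FCS, 37 °C, 5% CO2) were seeded in dishes and treated 24, 48 or 72 h. Cells were fixed and permeabilized 20 min on ice, then stained 30 min at RT with FITC anti-active caspase-3 antibody. Read-out was the percentage of positive cells by flow cytometry. Mean ± SD of at least three independent experiments; ANOVA with Tukey.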

Activity [1]	Topoisomerase 1 inhibition (active/inactive) [2]	Activity (Nucleic Acid [3])	Activity (Nucleic Acid [4])	Activity (Nucleic Acid [5])	K (Nucleic Acid [6]) [×10⁵ /M]	Tm (Nucleic Acid [7]) [°C]	Activity (Nucleic Acid [8]) [%]	Compound	further results
Active	Active	Active	Active	Active	4.25	86	17	CCCCNC(=N)Nc1ccc2cc3ccc(NC(=N)NCCCC)cc3nc2c1	–
Active	Active	inactive	Active	Active	2.36	88	31	CCCCCNC(=N)Nc1ccc2cc3ccc(NC(=N)NCCCCC)cc3nc2c1.Cl.Cl.O	Drug uptake (HL-60 [9]): Active; Drug uptake (HL-60 [10]): Active; Activity (HL-60 [11]): inactive; Activity (HL-60 [12]): 48.67%; Activity (HL-60 [13]): 54.4%; Activity (HL-60 [14]): 83.3%; Activity (HL-60 [15]): 77.14%; Activity (HL-60 [16]): 67.98%; Activity (HL-60 [17]): 81.9%; Activity (HL-60 [18]): 75.2%; Activity (HL-60 [19]): 78.32%; Activity (HL-60 [20]): 76.19%; Activity (HL-60 [21]): inactive; Activity (HL-60 [22]): inactive; Activity (HL-60 [23]): inactive; Activity (HL-60 [24]): inactive; Activity (HL-60 [25]): inactive; Activity (HL-60 [26]): 46.8%; Activity (HL-60 [27]): inactive
Active	Active	Active	Active	Active	5.01	85	32	CCCNC(=N)Nc1ccc2cc3ccc(NC(=N)NCCC)cc3nc2c1	–
